Data from EPA's CvTdb concentration-time database.

Assays:
[1] = system: rat; experiment: concentration in blood after dosing; conditions: duration: 4 hr
[2] = system: human; experiment: concentration in blood after dosing; negative times count back from the end of exposure; conditions: dosed: dichloromethane, inhalation, duration: 6 hr, male
Outline: (§1)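 Data points giving concentration or amount against time came from published in vivo toxicokinetic studies and from two structured collections. PubMed searching, classifier screening and manual review located the studies. Most points were digitised from plot screenshots using WebPlotDigitizer, the rest were copied from tables, and all keep their reported units.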

[3] = system: human; experiment: concentration in expired air after dosing; negative times count back from the end of exposure; conditions: dosed: dichloromethane, inhalation, duration: 6 hr, male
Outline: as §1

[4] = system: mouse; experiment: concentration in kidney after dosing; conditions: dosed: dichloromethane, iv, male, B6C3F1
Outline: as §1

[5] = system: mouse; experiment: concentration in liver after dosing; conditions: dosed: dichloromethane, iv, male, B6C3F1
Outline: as §1

[6] = system: mouse; experiment: concentration in body after dosing; conditions: dosed: dichloromethane, iv, male, B6C3F1
Outline: as §1

[7] = system: mouse; experiment: concentration in lung after dosing; conditions: dosed: dichloromethane, iv, male, B6C3F1
Outline: as §1

CCCCCCCCCC [decane]
[1], dosed: decane, 1200 ppm, inhalation
Conditions | concentration in blood [µg/g]
0.51 h | 0.855
0.5118 h | 1.32
0.5126 h | 1.61
0.5141 h | 0.232
1.018 h | 0.402
1.021 h | 0.836
1.022 h | 1.06
1.023 h | 1.4
2.003 h | 0.669
2.007 h | 0.196
2.01 h | 0.37
2.011 h | 0.451
3.997 h | 0.455
4.002 h | 0.176
4.003 h | 0.21
5.5 min | 4.98
335 s | 6.97
338 s | 8.67

BrCBr [dibromomethane]
[1], dosed: dibromomethane, dermal, male, Fischer-344
Conditions | concentration in blood [ng/mL]
0.4941 h, 500 ppm | 965
0.5004 h, 5000 ppm | 8990
0.5042 h, 10000 ppm | 34200
0.5051 h, 1000 ppm | 1170
0.9982 h, 500 ppm | 1280
0.9999 h, 5000 ppm | 14700
1.004 h, 10000 ppm | 55200
1.005 h, 1000 ppm | 2090
2.005 h, 500 ppm | 1290
2.007 h, 1000 ppm | 2720
2.011 h, 10000 ppm | 90100
2.014 h, 5000 ppm | 30000
2.998 h, 1000 ppm | 3020
2.998 h, 10000 ppm | 120000
3 h, 500 ppm | 1150
3.005 h, 5000 ppm | 38200
4.005 h, 1000 ppm | 3130
4.005 h, 10000 ppm | 142000
4.007 h, 500 ppm | 1280
4.017 h, 5000 ppm | 44900

ClCCl [dichloromethane]
Conditions | concentration in blood [ng/mL] | concentration in body [µg/g] | concentration in expired air [ppm] | concentration in kidney [µg/g] | concentration in liver [µg/g] | concentration in lung [µg/g]
[2], 1 h, 100 ppm | 150 | – | – | – | – | –
[2], 1 h, 350 ppm | 910 | – | – | – | – | –
[2], 6 h, 100 ppm | 62 | – | – | – | – | –
[2], 6 h, 350 ppm | 340 | – | – | – | – | –
[2], 16 h, 100 ppm | 12 | – | – | – | – | –
[2], 16 h, 350 ppm | 77 | – | – | – | – | –
[2], 24 h, 350 ppm | 36 | – | – | – | – | –
[3], 0.083 h, 100 ppm | – | – | 12.1 | – | – | –
[3], 0.083 h, 350 ppm | – | – | 81.3 | – | – | –
[3], 0.25 h, 100 ppm | – | – | 8.5 | – | – | –
[3], 0.25 h, 350 ppm | – | – | 58.9 | – | – | –
[3], 0.5 h, 100 ppm | – | – | 6.7 | – | – | –
[3], 0.5 h, 350 ppm | – | – | 38.7 | – | – | –
[3], 1 h, 100 ppm | – | – | 4.2 | – | – | –
[3], 1 h, 350 ppm | – | – | 25.1 | – | – | –
[3], 1.5 h, 100 ppm | – | – | 2.7 | – | – | –
[3], 1.5 h, 350 ppm | – | – | 17.7 | – | – | –
[3], 2 h, 100 ppm | – | – | 2.6 | – | – | –
[3], 2 h, 350 ppm | – | – | 14.9 | – | – | –
[3], 3 h, 100 ppm | – | – | 1.8 | – | – | –
[3], 3 h, 350 ppm | – | – | 10.3 | – | – | –
[3], 4 h, 100 ppm | – | – | 1.4 | – | – | –
[3], 4 h, 350 ppm | – | – | 8.3 | – | – | –
[3], 6 h, 350 ppm | – | – | 4.5 | – | – | –
[3], 8 h, 350 ppm | – | – | 3.2 | – | – | –
[3], 16 h, 350 ppm | – | – | 1.3 | – | – | –
[4], 1 h, 10 mg/kg | – | – | – | 1.99 | – | –
[4], 1 h, 50 mg/kg | – | – | – | 3.82 | – | –
[4], 3 h, 10 mg/kg | – | – | – | 1.31 | – | –
[4], 3 h, 50 mg/kg | – | – | – | 2.17 | – | –
[4], 4 h, 10 mg/kg | – | – | – | 0.78 | – | –
[4], 4 h, 50 mg/kg | – | – | – | 1.74 | – | –
[4], 20 min, 10 mg/kg | – | – | – | 1.86 | – | –
[4], 20 min, 50 mg/kg | – | – | – | 3.7 | – | –
[4], 40 min, 10 mg/kg | – | – | – | 1.56 | – | –
[4], 40 min, 50 mg/kg | – | – | – | 5.31 | – | –
[5], 1 h, 10 mg/kg | – | – | – | – | 4.11 | –
[5], 1 h, 50 mg/kg | – | – | – | – | 15.4 | –
[5], 3 h, 10 mg/kg | – | – | – | – | 2.56 | –
[5], 3 h, 50 mg/kg | – | – | – | – | 7.81 | –
[5], 4 h, 10 mg/kg | – | – | – | – | 1.29 | –
[5], 4 h, 50 mg/kg | – | – | – | – | 7.12 | –
[5], 20 min, 10 mg/kg | – | – | – | – | 3.45 | –
[5], 20 min, 50 mg/kg | – | – | – | – | 21.6 | –
[5], 40 min, 10 mg/kg | – | – | – | – | 3.57 | –
[5], 40 min, 50 mg/kg | – | – | – | – | 15.9 | –
[6], 1 h, 10 mg/kg | – | 0.14 | – | – | – | –
[6], 1 h, 50 mg/kg | – | 0.14 | – | – | – | –
[6], 3 h, 50 mg/kg | – | 0.028 | – | – | – | –
[6], 4 h, 50 mg/kg | – | 0.018 | – | – | – | –
[6], 20 min, 10 mg/kg | – | 1.3 | – | – | – | –
[6], 20 min, 50 mg/kg | – | 1.16 | – | – | – | –
[6], 40 min, 10 mg/kg | – | 0.076 | – | – | – | –
[6], 40 min, 50 mg/kg | – | 0.076 | – | – | – | –
[7], 1 h, 10 mg/kg | – | – | – | – | – | 4.11
[7], 1 h, 50 mg/kg | – | – | – | – | – | 2.96
[7], 3 h, 10 mg/kg | – | – | – | – | – | 2.56
[7], 3 h, 50 mg/kg | – | – | – | – | – | 1.54
[7], 4 h, 10 mg/kg | – | – | – | – | – | 1.29
[7], 4 h, 50 mg/kg | – | – | – | – | – | 1.23
[7], 20 min, 10 mg/kg | – | – | – | – | – | 1.71
[7], 20 min, 50 mg/kg | – | – | – | – | – | 6.19
[7], 40 min, 10 mg/kg | – | – | – | – | – | 3.57
[7], 40 min, 50 mg/kg | – | – | – | – | – | 3.98

during exposure
Conditions | concentration in blood, 100 ppm [ng/mL] | concentration in blood, 350 ppm [ng/mL] | concentration in expired air, 100 ppm [ppm] | concentration in expired air, 350 ppm [ppm]
[2], -1 h | 1050 | 5860 | – | –
[2], -3 h | 1110 | 5920 | – | –
[2], -6 h | 5 | 16 | – | –
[3], -1 h | – | – | 43.3 | 192
[3], -2 h | – | – | 42.8 | 190
[3], -3 h | – | – | 41.8 | 192
[3], -4 h | – | – | 41.2 | 176
[3], -4.5 h | – | – | 40.4 | 165
[3], -5 h | – | – | 39.4 | 155
[3], -5.5 h | – | – | 36.4 | 141
[3], -5.75 h | – | – | 34.6 | 126
[3], -36 s | – | – | 45.7 | 202
